Assay results: ChEMBL document CHEMBL3421533, “The Discovery of Orally Bioavailable Tyrosine Threonine Kinase (TTK) Inhibitors: 3-(4-(heterocyclyl)phenyl)-1H-indazole-5-carboxamides as Anticancer Agents” (J Med Chem, 2015)

Columns and labels:
[1] = Cytotoxicity against human PC3 cells after 5 days by sulforhodamine B assay; type: functional; conditions: PC-3, 120 h
Method in brief: (§1)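 Cancer lines were seeded at 800–6000 cells per well according to growth rate, 24 h before compound overlay. After culture, cells were fixed in situ and stained with sulforhodamine B. GI50 values were derived by curve fitting.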

[2] = target: T1, Aurora kinase A (Homo sapiens, UniProt O14965); assay: Inhibition of recombinant AURKA (unknown origin) preincubated for 15 mins prior to ATP addition by FRET-based homogenous assay
T1 sequence (O14965 whole entry): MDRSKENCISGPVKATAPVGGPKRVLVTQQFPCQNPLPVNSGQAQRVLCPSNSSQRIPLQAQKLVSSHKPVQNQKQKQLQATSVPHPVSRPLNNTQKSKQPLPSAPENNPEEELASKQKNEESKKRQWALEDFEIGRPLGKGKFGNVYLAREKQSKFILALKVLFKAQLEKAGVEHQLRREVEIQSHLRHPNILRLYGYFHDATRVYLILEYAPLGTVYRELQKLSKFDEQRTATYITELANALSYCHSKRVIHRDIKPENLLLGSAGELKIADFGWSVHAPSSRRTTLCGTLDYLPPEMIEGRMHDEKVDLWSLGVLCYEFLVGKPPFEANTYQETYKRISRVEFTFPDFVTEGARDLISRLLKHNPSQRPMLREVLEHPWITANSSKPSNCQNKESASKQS

[3] = target: T2, Dual specificity protein kinase TTK (Homo sapiens, UniProt P33981); assay: Inhibition of amino terminal GST-fused full length human TTK using His6-SUMO-TTK-N as substrate preincubated for 15 mins prior to ATP addition by indirect ELISA detection system
T2 sequence (P33981 whole entry): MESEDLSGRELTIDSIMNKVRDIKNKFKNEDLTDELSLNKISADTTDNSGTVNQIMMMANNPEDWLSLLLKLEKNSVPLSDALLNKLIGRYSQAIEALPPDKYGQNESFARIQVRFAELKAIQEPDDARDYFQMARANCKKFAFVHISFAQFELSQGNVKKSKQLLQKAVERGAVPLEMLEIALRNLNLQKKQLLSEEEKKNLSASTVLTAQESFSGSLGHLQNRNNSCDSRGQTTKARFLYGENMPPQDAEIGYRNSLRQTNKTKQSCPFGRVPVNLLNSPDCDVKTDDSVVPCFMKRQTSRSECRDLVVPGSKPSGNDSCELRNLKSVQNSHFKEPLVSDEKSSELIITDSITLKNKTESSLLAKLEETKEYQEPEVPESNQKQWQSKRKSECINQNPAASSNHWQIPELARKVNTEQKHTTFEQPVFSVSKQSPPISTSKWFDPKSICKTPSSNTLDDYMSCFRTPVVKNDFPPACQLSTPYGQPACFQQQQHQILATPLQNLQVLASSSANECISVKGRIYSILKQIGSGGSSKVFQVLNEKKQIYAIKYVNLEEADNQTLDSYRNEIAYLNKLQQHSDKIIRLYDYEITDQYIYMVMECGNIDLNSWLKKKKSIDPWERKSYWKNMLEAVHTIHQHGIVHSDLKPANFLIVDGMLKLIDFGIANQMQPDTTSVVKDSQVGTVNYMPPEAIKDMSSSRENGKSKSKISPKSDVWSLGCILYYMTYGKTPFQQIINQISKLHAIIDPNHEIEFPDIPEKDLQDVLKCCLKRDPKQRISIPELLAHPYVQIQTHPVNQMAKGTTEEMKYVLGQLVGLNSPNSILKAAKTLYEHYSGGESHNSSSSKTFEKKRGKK

[4] = target: T2, Dual specificity protein kinase TTK; assay: Competitive inhibition of amino terminal GST-fused full length human TTK using His6-SUMO-TTK-N as substrate by Lineweaver-Burk plot analysis in presence of ATP; conditions: read-out: Ki(app)
[5] = Plasma protein binding in rat; type: ADME, cell-free; conditions: read-out: PPB (converted)
[6] = target: Proto-oncogene tyrosine-protein kinase receptor Ret (Homo sapiens, UniProt P07949); assay: Inhibition of human Ret by millipore radiometric assay
Method in brief: (§2)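 Radiometric profiling against a 278-kinase panel was done with ATP at Km. Half-maximal inhibitory concentrations were then determined for the kinases most inhibited.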

[7] = tested on: COLO 205; assay: Cytotoxicity against human COLO205 cells after 5 days by sulforhodamine B assay; type: functional; conditions: COLO 205, 120 h; method in brief: as §1
[8] = tested on: A549; assay: Cytotoxicity against human A549 cells after 5 days by sulforhodamine B assay; type: functional; conditions: A549, 120 h; method in brief: as §1
[9] = tested on: SK-MEL-5; assay: Cytotoxicity against human SK-MEL-5 cells after 5 days by sulforhodamine B assay; type: functional; conditions: SK-MEL-5, 120 h; method in brief: as §1
[10] = tested on: SW48; assay: Antitumor activity against human SW48 cells xenografted in CD-1 nude mouse assessed as tumor growth inhibition at 30 mg/kg, po qd administered for 21 days measured 3 times per week during compound dosing relative to vehicle-treated control; type: functional; conditions: SW48, 504 h, read-out: TGI
Method in brief: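 Randomization into groups (n = 7) at 80–120 mm³ mean tumor volume. Compound was given orally once daily for 21 days in 10% NMP/40% PEG400/50% DI water, top dose 30 mg/kg. Tumor volume (x²y/2) was taken three times weekly, and TGI was calculated against vehicle.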

[11] = Plasma protein binding in dog; type: ADME, cell-free, Canis lupus familiaris; conditions: read-out: PPB (converted)
[12] = Cytotoxicity against human H23 cells after 5 days by sulforhodamine B assay; type: functional; conditions: NCI-H23, 120 h; method in brief: as §1
[13] = Half life in Sprague-Dawley rat at 1 mg/kg, iv by LC-MS/MS analysis; type: ADME, organism-based; design: dose 1 mg/kg, route intravenous; conditions: in vivo
[14] = target: Mitogen-activated protein kinase 1 (Homo sapiens, UniProt P28482); assay: Inhibition of human MAPK1 by millipore radiometric assay; method in brief: as §2
[15] = target: Aurora kinase B/Inner centromere protein (Homo sapiens, UniProt Q96GD4); assay: Inhibition of AURKB/INCENP (unknown origin) preincubated for 15 mins prior to ATP addition by FRET-based homogenous assay; type: protein-complex assay
Method in brief: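 The enzyme was AURKB/INCENP in a FRET-based homogeneous assay run to kit specifications, with ATP at 128 μM. […] Each IC50 came from a single determination, reported with its standard fitting error.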

[16] = Half life in rat liver microsomes at 1 uM by LC-MS analysis; type: ADME; conditions: liver microsomes
[17] = target: Mast/stem cell growth factor receptor Kit (Homo sapiens, UniProt P10721, V560G); assay: Inhibition of human cKit V560G mutant by millipore radiometric assay; method in brief: as §2
[18] = target: Serine/threonine-protein kinase PLK4 (Homo sapiens, UniProt O00444); assay: Inhibition of PLK4 (unknown origin) by indirect ELISA detection system
[19] = Half life in dog liver microsomes at 1 uM by LC-MS analysis; type: ADME, Canis lupus familiaris
[20] = Antitumor activity against human HCT116 cells xenografted in athymic CD1 nude mouse assessed as tumor growth inhibition at 35 mg/kg, po qd administered for 21 days measured 3 times per week during compound dosing relative to vehicle-treated control; type: functional; conditions: HCT-116, 504 h, read-out: TGI
Method in brief: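 HCT116 cells (5 million) were injected subcutaneously into the right flank of 6–8 week old female athymic CD-1 nude mice. At a mean tumor volume of 80–120 mm³, mice were randomized (n = 8). Tumors were measured three times weekly, volume x²y/2, and TGI was taken against vehicle.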

Chain of Serine/threonine-protein kinase PLK4 (O00444 whole entry): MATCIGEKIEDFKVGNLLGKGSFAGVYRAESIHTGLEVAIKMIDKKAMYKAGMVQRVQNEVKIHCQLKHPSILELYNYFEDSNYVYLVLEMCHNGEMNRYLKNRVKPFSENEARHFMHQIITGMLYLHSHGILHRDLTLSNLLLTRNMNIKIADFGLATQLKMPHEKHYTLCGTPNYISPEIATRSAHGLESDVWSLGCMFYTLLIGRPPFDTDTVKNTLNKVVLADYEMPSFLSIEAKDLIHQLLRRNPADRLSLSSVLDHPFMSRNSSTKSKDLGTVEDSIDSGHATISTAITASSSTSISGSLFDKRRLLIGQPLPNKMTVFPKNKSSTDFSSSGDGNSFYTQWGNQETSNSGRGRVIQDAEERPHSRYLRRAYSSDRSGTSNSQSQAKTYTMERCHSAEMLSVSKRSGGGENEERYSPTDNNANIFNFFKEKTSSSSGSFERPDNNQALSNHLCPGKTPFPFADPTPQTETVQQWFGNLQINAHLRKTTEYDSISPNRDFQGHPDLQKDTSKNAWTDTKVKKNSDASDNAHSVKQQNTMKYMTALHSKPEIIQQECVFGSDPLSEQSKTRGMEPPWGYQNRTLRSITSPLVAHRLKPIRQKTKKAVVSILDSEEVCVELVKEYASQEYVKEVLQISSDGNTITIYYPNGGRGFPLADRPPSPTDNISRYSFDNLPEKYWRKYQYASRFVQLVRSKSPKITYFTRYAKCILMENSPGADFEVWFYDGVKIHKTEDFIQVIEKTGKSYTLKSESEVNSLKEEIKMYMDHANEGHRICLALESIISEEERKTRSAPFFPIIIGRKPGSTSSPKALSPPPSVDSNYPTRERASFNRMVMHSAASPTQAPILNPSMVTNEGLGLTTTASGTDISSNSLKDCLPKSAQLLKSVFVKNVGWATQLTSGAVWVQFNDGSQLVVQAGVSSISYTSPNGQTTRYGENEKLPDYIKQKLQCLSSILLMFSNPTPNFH
Chain of Proto-oncogene tyrosine-protein kinase receptor Ret (P07949 whole entry): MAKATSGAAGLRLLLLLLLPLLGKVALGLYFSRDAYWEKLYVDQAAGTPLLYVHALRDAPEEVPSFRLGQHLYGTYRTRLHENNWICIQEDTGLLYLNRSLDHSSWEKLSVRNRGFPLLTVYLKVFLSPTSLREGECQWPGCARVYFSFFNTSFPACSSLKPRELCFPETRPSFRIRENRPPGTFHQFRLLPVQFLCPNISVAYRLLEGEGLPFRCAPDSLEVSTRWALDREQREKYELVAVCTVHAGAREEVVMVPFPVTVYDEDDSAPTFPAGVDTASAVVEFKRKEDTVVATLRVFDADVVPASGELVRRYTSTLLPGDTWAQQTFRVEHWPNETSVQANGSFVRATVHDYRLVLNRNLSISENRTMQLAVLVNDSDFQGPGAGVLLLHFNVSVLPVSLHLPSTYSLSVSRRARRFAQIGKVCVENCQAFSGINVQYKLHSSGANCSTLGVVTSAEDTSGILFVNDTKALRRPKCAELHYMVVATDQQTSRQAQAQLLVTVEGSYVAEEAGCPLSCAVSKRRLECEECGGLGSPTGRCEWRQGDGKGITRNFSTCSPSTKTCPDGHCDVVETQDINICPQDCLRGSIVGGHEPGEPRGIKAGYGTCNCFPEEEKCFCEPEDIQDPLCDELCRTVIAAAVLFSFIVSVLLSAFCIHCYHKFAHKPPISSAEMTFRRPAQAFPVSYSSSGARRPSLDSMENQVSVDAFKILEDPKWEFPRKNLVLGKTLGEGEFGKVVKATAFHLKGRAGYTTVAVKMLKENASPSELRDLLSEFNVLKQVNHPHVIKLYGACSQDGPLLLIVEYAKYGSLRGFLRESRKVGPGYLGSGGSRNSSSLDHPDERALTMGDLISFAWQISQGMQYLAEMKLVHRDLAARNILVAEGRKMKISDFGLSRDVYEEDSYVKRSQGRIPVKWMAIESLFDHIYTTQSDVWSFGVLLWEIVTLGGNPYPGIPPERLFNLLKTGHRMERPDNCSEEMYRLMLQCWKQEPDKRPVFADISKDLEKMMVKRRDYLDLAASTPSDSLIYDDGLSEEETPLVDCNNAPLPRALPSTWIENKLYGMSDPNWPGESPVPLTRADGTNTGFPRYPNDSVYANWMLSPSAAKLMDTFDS
Chain of Mitogen-activated protein kinase 1 (P28482 whole entry): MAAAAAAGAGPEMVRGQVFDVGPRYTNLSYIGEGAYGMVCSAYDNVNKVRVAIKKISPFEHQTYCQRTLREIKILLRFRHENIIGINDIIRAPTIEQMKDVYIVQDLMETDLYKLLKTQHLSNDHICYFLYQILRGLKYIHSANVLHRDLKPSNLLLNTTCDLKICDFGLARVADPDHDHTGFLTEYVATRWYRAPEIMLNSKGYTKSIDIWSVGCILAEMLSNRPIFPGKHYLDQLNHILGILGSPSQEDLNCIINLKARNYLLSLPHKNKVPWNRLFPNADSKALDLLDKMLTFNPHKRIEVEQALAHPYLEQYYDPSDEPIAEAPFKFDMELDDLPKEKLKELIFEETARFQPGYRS
Chain of Mast/stem cell growth factor receptor Kit (P10721 26-976 V560G limits assumed): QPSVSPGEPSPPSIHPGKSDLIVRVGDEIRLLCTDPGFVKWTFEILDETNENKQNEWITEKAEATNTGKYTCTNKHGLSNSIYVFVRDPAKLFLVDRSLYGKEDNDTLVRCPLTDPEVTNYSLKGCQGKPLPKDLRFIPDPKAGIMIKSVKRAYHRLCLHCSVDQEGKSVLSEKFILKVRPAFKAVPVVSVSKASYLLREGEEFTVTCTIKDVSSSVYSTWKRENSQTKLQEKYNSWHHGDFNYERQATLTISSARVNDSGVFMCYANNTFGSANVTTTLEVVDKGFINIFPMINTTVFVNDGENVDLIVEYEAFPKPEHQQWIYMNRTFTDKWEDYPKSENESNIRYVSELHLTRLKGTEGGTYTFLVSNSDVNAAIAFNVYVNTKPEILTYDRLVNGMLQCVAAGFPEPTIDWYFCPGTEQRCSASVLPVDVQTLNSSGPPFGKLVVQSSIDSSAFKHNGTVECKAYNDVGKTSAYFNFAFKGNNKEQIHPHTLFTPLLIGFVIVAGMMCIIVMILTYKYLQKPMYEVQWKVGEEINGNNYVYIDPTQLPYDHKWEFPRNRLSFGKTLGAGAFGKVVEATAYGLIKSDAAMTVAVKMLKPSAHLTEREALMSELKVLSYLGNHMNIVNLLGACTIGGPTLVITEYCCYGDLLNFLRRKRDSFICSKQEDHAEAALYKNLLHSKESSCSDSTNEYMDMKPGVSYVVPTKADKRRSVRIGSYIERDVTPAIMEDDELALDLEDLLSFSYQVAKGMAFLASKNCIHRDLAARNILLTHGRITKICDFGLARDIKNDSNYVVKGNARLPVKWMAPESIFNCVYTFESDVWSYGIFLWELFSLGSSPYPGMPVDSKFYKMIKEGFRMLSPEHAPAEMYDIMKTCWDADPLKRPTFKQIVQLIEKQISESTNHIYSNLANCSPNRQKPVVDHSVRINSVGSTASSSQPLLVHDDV
Chain of Aurora kinase B/Inner centromere protein (Q96GD4 whole entry): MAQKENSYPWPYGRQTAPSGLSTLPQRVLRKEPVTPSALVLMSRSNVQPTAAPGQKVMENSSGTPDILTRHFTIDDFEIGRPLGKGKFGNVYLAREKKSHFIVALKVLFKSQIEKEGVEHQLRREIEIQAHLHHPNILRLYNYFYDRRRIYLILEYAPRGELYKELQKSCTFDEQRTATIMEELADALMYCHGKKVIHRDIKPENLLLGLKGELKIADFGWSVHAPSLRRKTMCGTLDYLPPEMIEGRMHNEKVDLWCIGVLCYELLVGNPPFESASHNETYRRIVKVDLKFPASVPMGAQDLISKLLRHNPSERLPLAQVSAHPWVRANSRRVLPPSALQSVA
Chain of Aurora kinase B/Inner centromere protein (Q9NQS7 whole entry, further chain): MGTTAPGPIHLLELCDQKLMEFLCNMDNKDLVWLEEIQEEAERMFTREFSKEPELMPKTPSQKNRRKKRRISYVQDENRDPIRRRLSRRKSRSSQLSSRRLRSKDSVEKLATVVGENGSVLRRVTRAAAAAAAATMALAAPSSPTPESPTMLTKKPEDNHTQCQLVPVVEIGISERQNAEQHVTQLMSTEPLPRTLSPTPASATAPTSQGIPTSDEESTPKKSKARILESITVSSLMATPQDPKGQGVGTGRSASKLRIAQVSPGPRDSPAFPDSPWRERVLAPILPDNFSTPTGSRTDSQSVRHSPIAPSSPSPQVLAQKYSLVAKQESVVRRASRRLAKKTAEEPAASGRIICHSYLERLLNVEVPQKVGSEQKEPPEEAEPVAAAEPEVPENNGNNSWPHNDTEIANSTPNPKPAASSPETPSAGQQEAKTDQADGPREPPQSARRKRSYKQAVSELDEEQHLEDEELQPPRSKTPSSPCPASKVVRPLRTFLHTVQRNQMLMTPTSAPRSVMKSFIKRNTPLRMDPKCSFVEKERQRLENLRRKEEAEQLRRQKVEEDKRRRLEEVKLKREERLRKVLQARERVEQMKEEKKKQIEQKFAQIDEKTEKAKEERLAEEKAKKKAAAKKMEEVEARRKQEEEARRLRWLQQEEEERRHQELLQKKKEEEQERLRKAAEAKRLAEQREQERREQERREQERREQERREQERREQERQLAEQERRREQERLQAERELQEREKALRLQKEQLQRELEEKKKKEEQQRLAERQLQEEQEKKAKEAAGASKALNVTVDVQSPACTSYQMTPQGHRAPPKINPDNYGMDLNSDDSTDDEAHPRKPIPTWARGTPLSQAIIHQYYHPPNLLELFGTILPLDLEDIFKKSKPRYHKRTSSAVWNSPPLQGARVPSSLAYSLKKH

## O=C(N[C@@H](c1ccccn1)C1CC1)c1ccc2[nH]nc(-c3ccc(N4[C@H]5CC[C@H]4CC(O)C5)cc3)c2c1 (stereo in doubt; 75)
[1]
  GI50: 60 nM
[2]
  IC50: 1300 nM
[3]
  IC50: 3.1 nM
[4]
  Ki: 0.7 nM
[5]
  fraction unbound: 0.069
[6]
  IC50: 2800 nM
[7]
  GI50: 60 nM
[8]
  GI50: 24 nM
[9]
  GI50: 20 nM
[10]
  inhibition in vivo at 30 mg/kg: 66%
[11]
  fraction unbound: 0.114
[12]
  GI50: 36 nM
[13]
  half-life: 46.8 min
[14]
  IC50: 320 nM
[15]
  IC50: 1300 nM
[16]
  half-life at 1 µM: > 60 min
[17]
  IC50: 490 nM
[18]
  IC50: 130 nM
[19]
  half-life at 1 µM: > 60 min
[20]
  inhibition in vivo at 35 mg/kg: 77%
